# High-throughput results (PubChem BioAssay)
# Only some compounds are listed: those with a hit (about 1.5% of all), similar ones and a draw of the others.
# OXTR potentiate: human OXTR potentiation. hit rate 0.061% among 320,000. CHO-OTR cells, Fluo-8 calcium fluorescence, potentiator mode; 0% = oxytocin EC15, 100% = EC100. activation, % at 3 µM;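 active means activation above that plate's cutoff, the mean activation of tested compounds plus 3 SD, cut at about 6.6% in these data, passing the limit was not always enough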
# Target sequence (P30559 whole entry, looked up): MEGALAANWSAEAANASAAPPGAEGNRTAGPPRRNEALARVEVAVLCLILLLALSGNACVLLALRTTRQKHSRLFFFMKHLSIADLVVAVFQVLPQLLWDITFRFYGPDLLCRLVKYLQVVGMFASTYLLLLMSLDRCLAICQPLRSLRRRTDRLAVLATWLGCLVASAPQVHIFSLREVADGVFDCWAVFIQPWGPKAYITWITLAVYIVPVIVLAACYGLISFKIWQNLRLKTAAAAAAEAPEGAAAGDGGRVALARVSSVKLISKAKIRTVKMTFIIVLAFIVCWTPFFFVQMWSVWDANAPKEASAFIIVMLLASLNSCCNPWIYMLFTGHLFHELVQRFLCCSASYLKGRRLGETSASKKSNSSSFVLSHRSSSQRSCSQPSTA
#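 test system = CHO-OTR cells, human receptor | compound = single-point 3.0 µM | schedule = 6 min compound pre-incubation at room temperature, 100 s kinetic read | signal = Fluo-8 no-wash calcium dye fluorescence, excitation 470-495 nm, emission 515-575 nm | repeats = single well per compound, singlicate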
# V1R ag counter: activates human V1a receptor in oxytocin agonist counter-screen; hit rate 0.25% among 320,000; activation, % at 3 µM; P37288; CHO-V1R cells, Fluo-8 calcium fluorescence, agonist mode; 0% DMSO, 100% 3 nM vasopressin;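 active means activation above the mean activation of all tested compounds plus 3 SD, per screening run, cut at about 20% in these data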;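 further: signal is peak over basal fluorescence ratio across a 100 second FLIPR read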
# M4 ag: CHRM4 agonism in calcium assay; hit rate 0.14% among 360,000; CHO-K1 hM4/Gqi5, Fluo-8 calcium fluorescence; vehicle 0%, full acetylcholine response 100%; activation, % at 3 µM; P08173; AID 624127;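 active means activation above the run mean over all test wells plus 3 SD, cut at about 32% in these data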;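 further: peak over basal fluorescence ratio per well then scaled between controls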
# CHRM4 antagonist: blocks acetylcholine activation of human M4 receptor; inhibition, % at 3 µM; hit rate 0.73% among 360,000; P08173; CHO-hM4 cells, ACh EC80, Fluo-8 calcium fluorescence;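 active means inhibition above its plate's cutoff, the mean inhibition of sample wells plus 3 SD, cut at about 27% in these data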
# CHRM4 PAM: CHRM4 positive allosteric modulation; P08173; CHO-K1 hM4/Gqi5, Fluo-8 calcium fluorescence, ACh EC20; 0% = ACh EC20, 100% = maximal ACh; activation, % at 3 µM; hit rate 0.4% among 360,000; AID 624126;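 active means activation above its plate's cutoff, the mean activation of sample wells plus 3 SD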
# OXTR agonist: activates the human oxytocin receptor; P30559; CHO-OTR cells, Fluo-8 calcium fluorescence; normalized: DMSO 0%, oxytocin 100%; activation, % at 3 µM; hit rate 0.32% among 320,000; AID 2435;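 active means activation above the mean of all tested compounds plus 3 SD, cutoff set per screening run, cut at about 20% in these data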;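 further: peak over basal fluorescence ratio from a 100 s FLIPR kinetic read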
# Numbers stand for hits; – = inactive; · = not tested or not shown.
SMILES,OXTR potentiate,V1R ag counter,M4 ag,CHRM4 antagonist,CHRM4 PAM,OXTR agonist
CC(C)n1nccc1NC(=O)COC(=O)c1ccc(NC(N)=O)cc1,–,–,–,–,–,–
Cn1c2ccccc2c(=O)c2c(=O)n(C3CCCCCC3)c(C3CCCCC3)nc21,·,·,–,–,–,·
O=C(Cc1cccs1)N(Cc1cccs1)C1(C(=O)NC2CCCC2)CCCCC1,–,28,–,–,–,24
COc1ccc(C)cc1S(=O)(=O)N1CCCC(N2CCN(c3ccccc3)CC2)C1 (stereo unspecified),·,·,–,–,–,·
CNCCC=C1c2ccccc2CCc2ccccc21,–,–,–,67.2,–,–
COC(=O)[C@]12CCCCC=C1N(Cc1ccccc1)C(=O)[C@H](CC(=O)NCCC(C)C)C2,·,·,–,–,–,·
CCCOc1ccc(C(O)(CCC)CCN2CCCCC2)cc1 (stereo unspecified),–,–,–,–,–,–
CC1(C)Cc2ccccc2-c2nnc(SCC(=O)Nc3nc4ccccc4s3)n21,–,–,–,–,–,–
O=S(=O)(c1cc(Cl)ccc1Cl)N1CC2CCCN2c2ccc(C(F)(F)F)cc21 (stereo unspecified),–,–,–,44.5,–,–
CC1CN(C2=NC(=O)/C(=C/c3ccncc3)S2)CC(C)O1 (stereo unspecified),–,–,–,–,–,–
Cc1ccc2c(c1)C(=O)C(=O)N2Cc1ccc(C(F)(F)F)cc1,–,–,32.1,–,–,–
CCC12CC1(C(=O)OC)C(=O)N1CCc3c([nH]c4ccccc34)C12 (stereo unspecified),·,·,–,–,–,·
O=c1[nH]c(C2CCCN(S(=O)(=O)c3ccccc3Cl)C2)nc2c1nnn2Cc1ccc2c(c1)OCCO2 (stereo unspecified),–,–,–,–,–,–
CCCCc1[nH]c(=O)c(C#N)c2c1CCCC2,–,–,–,–,–,–
COc1ccc(Br)cc1CN(C)CC(=O)NCCc1ccc(S(N)(=O)=O)cc1,–,–,–,–,–,–
CC1CCN(CCCCOc2cccc(C(C)C)c2)CC1,–,–,–,34,–,–
CCOC(=O)N1CCN(C(=O)CCNS(=O)(=O)c2ccc(C)c(C)c2)CC1,–,–,–,–,–,–
CC1CCN(c2nc3c(c(=O)n(C)c(=O)n3C)n2CCSc2nc3ccccc3s2)CC1,–,–,–,–,–,–
Cc1cccc(CS(=O)(=O)c2ncc(Cl)c(C(=O)NCc3ccc4c(c3)OCO4)n2)c1,–,–,–,33.3,–,–
Cc1ccc(CN2C(=O)N/C(=C\c3ccc(N4CCOCC4)cc3)C2=O)cc1,–,–,–,–,–,–
COc1cc(C(=O)Nc2scc(-c3ccccc3)c2C(=O)O)cc(OC)c1OC,–,–,–,–,–,–
Cc1noc(C)c1COc1ccc(CC(=O)NCCc2ccccn2)cc1,–,–,–,–,–,–
COc1ccc(-c2cc(C(=O)N3CCN(c4ccccn4)CC3)c3ccccc3n2)cc1,–,–,–,27,–,–
COc1cc(C2NC(=O)N(C)C(C)=C2C(=O)OCc2ccccc2)cc(Br)c1O (stereo unspecified),–,–,–,–,14.4,–
COc1ccc(CNC(=O)C(c2ccc(C)cc2)N(Cc2cccs2)C(=O)c2ccc3c(c2)OCCO3)cc1 (stereo unspecified),–,–,–,32,–,–
SMILES,OXTR potentiate,V1R ag counter,M4 ag,CHRM4 antagonist,CHRM4 PAM,OXTR agonist
O=S(=O)(NNc1cccc(Cl)n1)c1ccc(Cl)cc1,·,·,–,–,–,·
CC(C)(CN1CCN(Cc2ccccc2)CC1)NS(=O)(=O)c1ccc(Cl)cc1,–,–,–,–,–,–
COc1ccc(/C=C(\C#N)C(=O)Nc2cc(C)c(Cl)cc2OC)cc1O,–,–,–,–,–,–
Cc1cccc(C(=O)NC(=S)NNC(=O)c2cccs2)c1,–,25.8,–,–,–,35.8
COc1ccc(OCC(O)CN2CCC(CN3C(=O)c4cccc5cccc(c45)C3=O)CC2)cc1 (stereo unspecified),–,–,–,27,–,–
N=C(N)c1ccc(O)cc1,–,–,–,–,27.6,–
CC(=O)[C@@]1(O)CC[C@H]2[C@@H]3C[C@H](C)C4=CC(=O)CC[C@]4(C)[C@H]3CC[C@@]21C,–,–,–,32.8,–,–
Cc1ccc(-c2nc3sc4c(c3c(=O)n2N)CC(C)(C)OC4)cc1,–,–,–,–,–,–
OC(C#CCN1CCCC1)(c1ccccc1)c1cccnc1 (stereo unspecified),–,–,–,86,–,–
Cc1cc(C)cc(N2C(=O)C=CC2=O)c1,·,·,–,–,–,·
Oc1ccc2sc(-c3ccccc3O)c(-c3ccc(OCCN4CCCCC4)cc3)c2c1,·,·,61,43,–,·
CC(=O)c1ccc(N2CCN(C(=O)c3ccc(Cl)c(NC4=NC5CS(=O)(=O)CC5S4)c3)CC2)cc1 (stereo unspecified),–,–,–,–,48.2,–
CC1CCN(CCCCOc2ccc(C(=O)c3ccccc3)cc2)CC1,–,–,–,42,–,–
CCS(=O)(=O)c1ncc(Cl)c(C(=O)Nc2ccc(S(=O)(=O)N3CCC(C)CC3)cc2)n1,–,–,–,46.9,–,–
O=C(CN1CCN(c2ccccc2)CC1)Nc1ccc2c(c1)CCC2,–,–,–,–,21,–
C(#Cc1ccccc1)C[N+]1(CC#Cc2ccccc2)CCCCC1,–,–,–,33,–,–
CCCCCc1cc(O)c2c(C)cc(=O)oc2c1,–,–,–,–,–,–
CCCCN(C(C)=O)c1c(CC)nc2ccc(C(=O)NCCOc3ccc(OC)cc3)cn12,·,·,–,–,–,·
CN1CCCC(C#CC(O)(c2ccccc2)c2ccccc2)C1 (stereo unspecified),–,–,–,74.1,–,–
COc1ccc([C@H]2C(C#N)=C([S-])N[C@](C)(O)[C@@H]2[n+]2ccccc2)cc1,·,·,–,40.4,–,·
CCCCn1c2c(c(=N)c3ccccc31)CCC2,–,–,–,–,–,–
O=C1c2ccccc2C(c2nnnn2-c2ccc3c(c2)OCCO3)N1CCCn1ccnc1 (stereo unspecified),·,·,–,–,–,·
Cn1nnnc1SCCNCc1cc(Cl)ccc1OCc1ccccc1,–,–,–,–,–,–
N#Cc1ccc(OCC(O)CN2CCN(C(c3ccccc3)c3ccccc3)CC2)cc1 (stereo unspecified),–,–,–,32.4,–,–
CCOC(=O)C1CCCCN1Cc1ccc(-c2ccccc2)cc1 (stereo unspecified),·,·,–,–,–,·
COc1ccc(CCn2c(=O)[nH]c3cc(C(=O)NCCN4CCOCC4)ccc3c2=O)cc1OC,–,–,–,–,29,–
